Source: ChEMBL document CHEMBL5058577, “EUbOPEN Chemogenomics Library 2 (Multiplex)” (2022)

Test system: U2OS
Assay: Multiplex assay against U2OS
Assay type: toxicity, cell-based
Conditions: human
How it was run: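 Tubulin, mitochondrial-mass and membrane-permeability phenotypes are per cents of healthy-nucleus cells. Cells were gated by CellPathfinder machine learning into Hoechst high-intensity objects or normal cells, normal cells into healthy, pyknosed or fragmented nuclei, and pyknosed cells into mitotic or apoptotic. Before that, live cells stained at seeding with Hoechst33342, BioTracker Green Microtubule Cytoskeleton Dye, MitoTracker Red and Annexin V Alexa Fluor 680 were imaged on a CQ1 microscope at 37°C and 5% CO2 after compound addition.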

[1] = 12 h, 1 µM, compound concentration 1 uM, replicate 1
[2] = 12 h, 1 µM, compound concentration 1 uM, replicate 2
[3] = 12 h, 10 µM, compound concentration 10 uM, replicate 1
[4] = 12 h, 10 µM, compound concentration 10 uM, replicate 2
[5] = 24 h, 1 µM, compound concentration 1 uM, replicate 1
[6] = 24 h, 1 µM, compound concentration 1 uM, replicate 2
[7] = 24 h, 10 µM, compound concentration 10 uM, replicate 1
[8] = 24 h, 10 µM, compound concentration 10 uM, replicate 2
[9] = 48 h, 1 µM, compound concentration 1 uM, replicate 1
[10] = 48 h, 1 µM, compound concentration 1 uM, replicate 2
[11] = 48 h, 10 µM, compound concentration 10 uM, replicate 1
[12] = 48 h, 10 µM, compound concentration 10 uM, replicate 2

COc1c(Nc2ccc(S(C)(=O)=O)nc2C)ncnc1OC1CCN(C(=O)OC(C)C)CC1 [ADP-597]
Population Apoptotic (%) [1]: 82%
Population Fragmented Nuclei (%) [1]: 23%
Population Healthy Nuclei (%) [1]: 68%
Population Hoechst High Intensity Objects (%) [1]: 2%
Population Membrane Permeable-Phenotype (%) [1]: 7%
Population Mitochondria Different-Phenotype (%) [1]: 1%
Population Mitotic Cells (%) [1]: 17%
Population Normal (%) [1]: 97%
Population Pyknosed Nuclei (%) [1]: 8%
Population Tubulin-Different-Phenotype (%) [1]: 5%
Total Cell Count [1]: 208
Population Apoptotic (%) [2]: 75%
Population Fragmented Nuclei (%) [2]: 13%
Population Healthy Nuclei (%) [2]: 78%
Population Hoechst High Intensity Objects (%) [2]: 3%
Population Membrane Permeable-Phenotype (%) [2]: 11%
Population Mitotic Cells (%) [2]: 25%
Population Normal (%) [2]: 96%
Population Tubulin-Different-Phenotype (%) [2]: 2%
Total Cell Count [2]: 95
Population Apoptotic (%) [3]: 93%
Population Fragmented Nuclei (%) [3]: 27%
Population Healthy Nuclei (%) [3]: 60%
Population Hoechst High Intensity Objects (%) [3]: 8%
Population Membrane Permeable-Phenotype (%) [3]: 7%
Population Mitochondria Different-Phenotype (%) [3]: 2%
Population Mitotic Cells (%) [3]: 6%
Population Normal (%) [3]: 91%
Population Pyknosed Nuclei (%) [3]: 11%
Population Tubulin-Different-Phenotype (%) [3]: 4%
Total Cell Count [3]: 266
Population Apoptotic (%) [4]: 85%
Population Fragmented Nuclei (%) [4]: 10%
Population Healthy Nuclei (%) [4]: 77%
Population Hoechst High Intensity Objects (%) [4]: 4%
Population Mitochondria Different-Phenotype (%) [4]: 3%
Population Mitotic Cells (%) [4]: 14%
Population Normal (%) [4]: 95%
Population Tubulin-Different-Phenotype (%) [4]: 1%
Total Cell Count [4]: 128
Population Apoptotic (%) [5]: 88%
Population Fragmented Nuclei (%) [5]: 24%
Population Healthy Nuclei (%) [5]: 67%
Population Hoechst High Intensity Objects (%) [5]: 3%
Population Membrane Permeable-Phenotype (%) [5]: 7%
Population Mitochondria Different-Phenotype (%) [5]: 3%
Population Mitotic Cells (%) [5]: 11%
Population Normal (%) [5]: 96%
Population Pyknosed Nuclei (%) [5]: 7%
Population Tubulin-Different-Phenotype (%) [5]: 3%
Total Cell Count [5]: 239
Population Apoptotic (%) [6]: 80%
Population Fragmented Nuclei (%) [6]: 12%
Population Healthy Nuclei (%) [6]: 79%
Population Membrane Permeable-Phenotype (%) [6]: 8%
Population Mitotic Cells (%) [6]: 20%
Population Pyknosed Nuclei (%) [6]: 8%
Population Tubulin-Different-Phenotype (%) [6]: 5%
Total Cell Count [6]: 129
Population Apoptotic (%) [7]: 88%
Population Fragmented Nuclei (%) [7]: 30%
Population Healthy Nuclei (%) [7]: 61%
Population Hoechst High Intensity Objects (%) [7]: 6%
Population Membrane Permeable-Phenotype (%) [7]: 8%
Population Mitochondria Different-Phenotype (%) [7]: 2%
Population Mitotic Cells (%) [7]: 12%
Population Normal (%) [7]: 93%
Population Pyknosed Nuclei (%) [7]: 8%
Population Tubulin-Different-Phenotype (%) [7]: 4%
Total Cell Count [7]: 305
Population Apoptotic (%) [8]: 83%
Population Fragmented Nuclei (%) [8]: 11%
Population Healthy Nuclei (%) [8]: 80%
Population Hoechst High Intensity Objects (%) [8]: 5%
Population Membrane Permeable-Phenotype (%) [8]: 6%
Population Mitochondria Different-Phenotype (%) [8]: 4%
Population Mitotic Cells (%) [8]: 16%
Population Normal (%) [8]: 94%
Population Tubulin-Different-Phenotype (%) [8]: 1%
Total Cell Count [8]: 155
Population Apoptotic (%) [9]: 80%
Population Fragmented Nuclei (%) [9]: 19%
Population Healthy Nuclei (%) [9]: 72%
Population Hoechst High Intensity Objects (%) [9]: 2%
Population Membrane Permeable-Phenotype (%) [9]: 6%
Population Mitochondria Different-Phenotype (%) [9]: 5%
Population Mitotic Cells (%) [9]: 19%
Population Normal (%) [9]: 97%
Population Pyknosed Nuclei (%) [9]: 7%
Population Tubulin-Different-Phenotype (%) [9]: 2%
Total Cell Count [9]: 339
Population Apoptotic (%) [10]: 81%
Population Fragmented Nuclei (%) [10]: 20%
Population Healthy Nuclei (%) [10]: 67%
Population Membrane Permeable-Phenotype (%) [10]: 5%
Population Mitochondria Different-Phenotype (%) [10]: 4%
Population Mitotic Cells (%) [10]: 18%
Population Pyknosed Nuclei (%) [10]: 12%
Total Cell Count [10]: 185
Population Apoptotic (%) [11]: 79%
Population Fragmented Nuclei (%) [11]: 24%
Population Healthy Nuclei (%) [11]: 62%
Population Hoechst High Intensity Objects (%) [11]: 6%
Population Membrane Permeable-Phenotype (%) [11]: 6%
Population Mitochondria Different-Phenotype (%) [11]: 4%
Population Mitotic Cells (%) [11]: 20%
Population Normal (%) [11]: 93%
Population Pyknosed Nuclei (%) [11]: 13%
Population Tubulin-Different-Phenotype (%) [11]: 2%
Total Cell Count [11]: 356
Population Apoptotic (%) [12]: 92%
Population Fragmented Nuclei (%) [12]: 10%
Population Healthy Nuclei (%) [12]: 77%
Population Hoechst High Intensity Objects (%) [12]: 3%
Population Membrane Permeable-Phenotype (%) [12]: 4%
Population Mitochondria Different-Phenotype (%) [12]: 0%
Population Mitotic Cells (%) [12]: 8%
Population Normal (%) [12]: 96%
Population Pyknosed Nuclei (%) [12]: 11%
Total Cell Count [12]: 223

COc1cc2nc(N3CCN(C(=O)c4ccco4)CC3)nc(N)c2cc1OC.Cl [PRAZOSIN HYDROCHLORIDE]
Population Apoptotic (%) [1]: 88%
Population Fragmented Nuclei (%) [1]: 21%
Population Healthy Nuclei (%) [1]: 70%
Population Hoechst High Intensity Objects (%) [1]: 2%
Population Membrane Permeable-Phenotype (%) [1]: 4%
Population Mitochondria Different-Phenotype (%) [1]: 2%
Population Mitotic Cells (%) [1]: 11%
Population Normal (%) [1]: 97%
Population Pyknosed Nuclei (%) [1]: 7%
Population Tubulin-Different-Phenotype (%) [1]: 1%
Total Cell Count [1]: 235
Population Apoptotic (%) [2]: 94%
Population Fragmented Nuclei (%) [2]: 18%
Population Healthy Nuclei (%) [2]: 69%
Population Hoechst High Intensity Objects (%) [2]: 1%
Population Membrane Permeable-Phenotype (%) [2]: 5%
Population Mitochondria Different-Phenotype (%) [2]: 7%
Population Mitotic Cells (%) [2]: 5%
Population Normal (%) [2]: 98%
Population Pyknosed Nuclei (%) [2]: 12%
Population Tubulin-Different-Phenotype (%) [2]: 8%
Total Cell Count [2]: 159
Population Apoptotic (%) [3]: 86%
Population Fragmented Nuclei (%) [3]: 25%
Population Healthy Nuclei (%) [3]: 67%
Population Hoechst High Intensity Objects (%) [3]: 3%
Population Membrane Permeable-Phenotype (%) [3]: 12%
Population Mitochondria Different-Phenotype (%) [3]: 2%
Population Mitotic Cells (%) [3]: 13%
Population Normal (%) [3]: 96%
Population Pyknosed Nuclei (%) [3]: 7%
Population Tubulin-Different-Phenotype (%) [3]: 6%
Total Cell Count [3]: 216
Population Apoptotic (%) [4]: 72%
Population Fragmented Nuclei (%) [4]: 15%
Population Healthy Nuclei (%) [4]: 74%
Population Hoechst High Intensity Objects (%) [4]: 0%
Population Membrane Permeable-Phenotype (%) [4]: 4%
Population Mitochondria Different-Phenotype (%) [4]: 5%
Population Mitotic Cells (%) [4]: 27%
Population Normal (%) [4]: 99%
Population Pyknosed Nuclei (%) [4]: 9%
Population Tubulin-Different-Phenotype (%) [4]: 7%
Total Cell Count [4]: 114
Population Apoptotic (%) [5]: 95%
Population Fragmented Nuclei (%) [5]: 22%
Population Healthy Nuclei (%) [5]: 69%
Population Hoechst High Intensity Objects (%) [5]: 1%
Population Membrane Permeable-Phenotype (%) [5]: 8%
Population Mitochondria Different-Phenotype (%) [5]: 2%
Population Mitotic Cells (%) [5]: 4%
Population Normal (%) [5]: 98%
Population Pyknosed Nuclei (%) [5]: 7%
Population Tubulin-Different-Phenotype (%) [5]: 4%
Total Cell Count [5]: 273
Population Apoptotic (%) [6]: 100%
Population Fragmented Nuclei (%) [6]: 15%
Population Healthy Nuclei (%) [6]: 74%
Population Hoechst High Intensity Objects (%) [6]: 0%
Population Membrane Permeable-Phenotype (%) [6]: 10%
Population Mitochondria Different-Phenotype (%) [6]: 5%
Population Mitotic Cells (%) [6]: 0%
Population Normal (%) [6]: 100%
Population Pyknosed Nuclei (%) [6]: 10%
Population Tubulin-Different-Phenotype (%) [6]: 9%
Total Cell Count [6]: 188
Population Apoptotic (%) [7]: 78%
Population Fragmented Nuclei (%) [7]: 23%
Population Healthy Nuclei (%) [7]: 68%
Population Hoechst High Intensity Objects (%) [7]: 2%
Population Membrane Permeable-Phenotype (%) [7]: 8%
Population Mitochondria Different-Phenotype (%) [7]: 6%
Population Mitotic Cells (%) [7]: 21%
Population Normal (%) [7]: 97%
Population Pyknosed Nuclei (%) [7]: 7%
Population Tubulin-Different-Phenotype (%) [7]: 6%
Total Cell Count [7]: 244
Population Apoptotic (%) [8]: 85%
Population Fragmented Nuclei (%) [8]: 13%
Population Healthy Nuclei (%) [8]: 71%
Population Hoechst High Intensity Objects (%) [8]: 1%
Population Membrane Permeable-Phenotype (%) [8]: 7%
Population Mitochondria Different-Phenotype (%) [8]: 5%
Population Mitotic Cells (%) [8]: 14%
Population Normal (%) [8]: 98%
Population Pyknosed Nuclei (%) [8]: 15%
Population Tubulin-Different-Phenotype (%) [8]: 4%
Total Cell Count [8]: 138
Population Apoptotic (%) [9]: 94%
Population Fragmented Nuclei (%) [9]: 16%
Population Healthy Nuclei (%) [9]: 74%
Population Hoechst High Intensity Objects (%) [9]: 2%
Population Membrane Permeable-Phenotype (%) [9]: 6%
Population Mitochondria Different-Phenotype (%) [9]: 2%
Population Mitotic Cells (%) [9]: 5%
Population Normal (%) [9]: 97%
Population Pyknosed Nuclei (%) [9]: 9%
Population Tubulin-Different-Phenotype (%) [9]: 2%
Total Cell Count [9]: 388
Population Apoptotic (%) [10]: 100%
Population Fragmented Nuclei (%) [10]: 15%
Population Healthy Nuclei (%) [10]: 77%
Population Hoechst High Intensity Objects (%) [10]: 1%
Population Membrane Permeable-Phenotype (%) [10]: 7%
Population Mitochondria Different-Phenotype (%) [10]: 7%
Population Mitotic Cells (%) [10]: 0%
Population Normal (%) [10]: 98%
Population Pyknosed Nuclei (%) [10]: 7%
Population Tubulin-Different-Phenotype (%) [10]: 5%
Total Cell Count [10]: 266
Population Apoptotic (%) [11]: 96%
Population Fragmented Nuclei (%) [11]: 20%
Population Healthy Nuclei (%) [11]: 71%
Population Hoechst High Intensity Objects (%) [11]: 1%
Population Membrane Permeable-Phenotype (%) [11]: 5%
Population Mitochondria Different-Phenotype (%) [11]: 2%
Population Mitotic Cells (%) [11]: 3%
Population Normal (%) [11]: 98%
Population Pyknosed Nuclei (%) [11]: 8%
Population Tubulin-Different-Phenotype (%) [11]: 3%
Total Cell Count [11]: 341
Population Apoptotic (%) [12]: 94%
Population Fragmented Nuclei (%) [12]: 15%
Population Healthy Nuclei (%) [12]: 76%
Population Hoechst High Intensity Objects (%) [12]: 2%
Population Mitochondria Different-Phenotype (%) [12]: 6%
Population Mitotic Cells (%) [12]: 5%
Population Normal (%) [12]: 97%
Total Cell Count [12]: 208
